Test results from PMC6314479 (Nature chemical biology, 2017).

Tests used:
[1] = system: FLT3-ITD positive primary AML patient cells and primagraft cells; test: Ex vivo treatment of AML patient samples and primagrafts; format: cell-based, human; conditions: 21 hours, 20 μM
FLT3-ITD = test: FLT3 degradation in FLT3-ITD positive AML lines; format: cell-based, human; conditions: MOLM13-luc+ and MOLM14, 20 μM
wt FLT3 = test: FLT3 protein levels in Ba/F3-wtFLT3 cells; format: cell-based, murine
[2] = system: FLT3-ITD+, D835Y+ AML primagraft; test: AML primagraft study in NSG mice; format: in vivo
How it was run: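 Primagraft mice got the test compound at 15 mg/kg IP once daily (n=3) or vehicle (n=3). Dosing began once disease was detectable by flow cytometry and ran for 21 days. Body weight was followed to judge tolerability.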

[3] = system: Ba/F3-FLT3-ITD-luc+ cells; test: Non-invasive in vivo bioluminescence model of leukemia
Beclin-1 = Beclin-1 and FLT3 protein levels; format: cell-based
USP10 [4] = target: USP10 (Homo sapiens, UniProt Q14694); test: MALDI-TOF DUB assay with diubiquitin as substrate, dose response; format: biochemical; conditions: read-out: USP10 IC50
How it was run: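 Human USP10 was freshly diluted in 40mM Tris–HCl pH 7.6, 5mM DTT, 0.005% BSA and pre-incubated with test compound for 30 min at room temperature. Di-ubiquitin topoisomers (K63, K48, K11, M1) at 1.5 μM were added, incubated 30 min at room temperature, then stopped with TFA at 2% (v/v) final. Cleavage was read by MALDI-TOF.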

[5] = system: Ba/F3-FLT3-ITD and Ba/F3-FLT3-D835Y cells; test: Proliferation of mutant FLT3-positive Ba/F3 cells; format: cell-based, murine
USP10 [6] = test: Competitive activity-based protein profiling with HA-Ub-VS in cells; format: cell-based; conditions: lysates from live treated cells (Ba/F3-FLT3-ITD, MOLM14)
[7] = 50 mg/kg twice daily IP, 4 days, pilot study

USP10 (Homo sapiens, UniProt Q14694), sequence (Q14694 whole entry): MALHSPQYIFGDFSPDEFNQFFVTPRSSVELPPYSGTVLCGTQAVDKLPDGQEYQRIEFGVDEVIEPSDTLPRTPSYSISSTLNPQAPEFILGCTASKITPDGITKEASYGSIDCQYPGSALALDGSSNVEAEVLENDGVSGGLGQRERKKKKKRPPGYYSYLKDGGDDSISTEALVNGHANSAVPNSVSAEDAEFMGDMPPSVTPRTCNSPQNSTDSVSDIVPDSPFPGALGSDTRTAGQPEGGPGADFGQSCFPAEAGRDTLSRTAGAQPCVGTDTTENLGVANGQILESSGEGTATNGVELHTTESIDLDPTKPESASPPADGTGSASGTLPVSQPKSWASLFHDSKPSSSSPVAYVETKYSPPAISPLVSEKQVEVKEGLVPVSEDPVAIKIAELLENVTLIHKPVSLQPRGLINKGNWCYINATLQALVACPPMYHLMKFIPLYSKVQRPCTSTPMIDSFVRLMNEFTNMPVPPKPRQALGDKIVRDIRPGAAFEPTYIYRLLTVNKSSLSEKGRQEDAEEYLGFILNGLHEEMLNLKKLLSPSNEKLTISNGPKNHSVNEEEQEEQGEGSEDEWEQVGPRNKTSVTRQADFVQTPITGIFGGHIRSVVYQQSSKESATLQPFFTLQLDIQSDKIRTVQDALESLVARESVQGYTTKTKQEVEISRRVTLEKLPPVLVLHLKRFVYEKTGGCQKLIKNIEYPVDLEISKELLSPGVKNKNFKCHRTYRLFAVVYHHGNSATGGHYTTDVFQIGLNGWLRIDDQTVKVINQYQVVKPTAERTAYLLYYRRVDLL

Row | Molecule | FLT3 levels via immunoblotting [1] | FLT3 degradation (FLT3-ITD) | FLT3 protein levels (wt FLT3) | FLT3 signal in mouse bone marrow lysates (immunoblot) ([2]; 15 mg/kg IP 1X daily, 21 days) | tolerability ([2]; 15mg/kg, 21 day treatment) | average weight loss ([2]; 15mg/kg, 21 days, same for vehicle-treated) [g] | leukemia burden compared to vehicle (in vivo bioluminescence) ([3]; 50 mg/kg IP twice daily or oral gavage once daily, 4–6 days of treatment) | lower percentage of FLT3 expression in bone marrow vs vehicle (flow cytometry) [3, 7] | reduction in luciferase-positive signal in bone marrow vs vehicle [3, 7] | difference in weight vs vehicle-treated mice ([3]; treated for up to 11 days) | protein levels of Beclin-1 (Beclin-1; 10 μM, MOLM14 cells) | IC50 (USP10 [4]) [µM] | EC50 for inhibition of proliferation [5] | inhibitor concentration blocking USP10 labeling by HA-Ub-VS (USP10 [6]) | protein levels of Beclin-1 and FLT3 (Beclin-1; 20 μM, Ba/F3-FLT3-ITD and MOLM14 cells)
1 | CC(=O)c1cc([N+](=O)[O-])c(Sc2ccc(F)cc2F)s1 [P22077] | strong reduction in FLT3 | strongly induced FLT3 degradation | unchanged | undetectable | generally well tolerated | 2 to 3 | statistically significant decrease | approximately 2 fold | approximately 2 fold | no significant difference | strongly decreased | 6 |  |  | 
2 | HBX19818 | strong reduction in FLT3 | strongly induced FLT3 degradation | unchanged |  |  |  |  |  |  |  |  | 14 | single digit micromolar range | low micromolar range | strongly decreased
